Screening data as filed in PubChem.
Shown are actives, neighbours in structure and some others; about 4.3% of the full set was active somewhere.
CAL PDZ FP-1: blocks peptide binding to human CAL PDZ domain; Q9HD26; purified CAL PDZ, TMR-peptide fluorescence polarization, 1 h; inhibition, % at 20 µM; actives 0.02% (n = 330,000);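 active means highest replicate inhibition of at least 40%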
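Test system: tagged CAL PDZ domain / Buffer or medium: sodium phosphate/NaCl buffer pH 7.4 with TCEP, IgG, Thesit / Reagent: TMR-labelled reporter peptide T*-PRC34 bound in PDZ groove / Compound dosing: single point, 20 µM / Schedule: 1 h incubation at room temperature before polarization reading / Technique: fluorescence polarization (mP) / Benchmarks: unlabelled peptide, DMSO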
DYRK1A inh: blocks rat Dyrk1A kinase activity; Q63470; ADP-Glo luminescence, NFATc1 peptide; inhibition, % at 12.5 µM; actives 0.43% (n = 310,000); AID 504441; in the data active means inhibition above about 50%
ALR inh: inhibitors of human sulfhydryl oxidase ALR; actives 3.8% (n = 290,000); inhibition, % (concentration not given with the values); AID 485317; purified ALR, DTT oxidation, H2O2 HRP-luminol luminescence;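 active means mean replicate inhibition above about 79%, with every replicate also reaching it, limit read from the data; inconclusive means only one of the two criteria met; inactive means mean below limit and not every replicate reaching it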
Target sequence (P55789 whole entry, looked up): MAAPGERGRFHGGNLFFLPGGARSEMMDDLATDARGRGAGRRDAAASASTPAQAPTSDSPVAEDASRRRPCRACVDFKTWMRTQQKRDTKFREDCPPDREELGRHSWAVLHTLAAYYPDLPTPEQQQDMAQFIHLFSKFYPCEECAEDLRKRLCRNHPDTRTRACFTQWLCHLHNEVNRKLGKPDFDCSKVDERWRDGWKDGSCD
CAL PDZ FP-2: inhibitors of human CAL PDZ peptide binding; Q9HD26; purified CAL PDZ, TMR-peptide fluorescence polarization, 1 h; inhibition, % at 24.9 µM; actives 0.92% (n = 300,000); AID 602252;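 active means mean inhibition of at least 30% with at least half of replicates also reaching 30%; inconclusive means no clear call, values can overlap the other calls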
Rtt109 HAT inh: C. albicans Rtt109 histone acetyltransferase inhibition. purified Rtt109/Vps75, ThioGlo CoA-SH fluorescence, 4 h. inhibition, % at 34.9 µM. actives 0.16% (n = 330,000). Q5AAJ8;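 active means inhibition of at least 50% in every replicate; inconclusive means best replicate reaches 50% inhibition but some replicates fall short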
Target sequence (Q5AAJ8 whole entry, looked up): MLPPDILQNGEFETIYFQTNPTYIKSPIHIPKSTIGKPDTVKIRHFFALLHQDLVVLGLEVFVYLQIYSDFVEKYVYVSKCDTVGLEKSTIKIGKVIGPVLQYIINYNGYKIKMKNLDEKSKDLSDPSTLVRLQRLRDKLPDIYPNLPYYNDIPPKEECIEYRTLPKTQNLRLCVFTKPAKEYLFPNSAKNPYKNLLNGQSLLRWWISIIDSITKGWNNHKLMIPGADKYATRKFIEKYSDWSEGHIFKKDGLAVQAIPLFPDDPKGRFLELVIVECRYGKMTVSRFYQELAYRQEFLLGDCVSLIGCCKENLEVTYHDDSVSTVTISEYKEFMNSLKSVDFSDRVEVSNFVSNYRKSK
Numbers stand for hits; i = inactive; ? = inconclusive; nt = no result given.

SMILES | CAL PDZ FP-1 | DYRK1A inh | ALR inh | CAL PDZ FP-2 | Rtt109 HAT inh
COCc1nnc(NC(=O)c2ccc(S(=O)(=O)N(CC(C)C)CC(C)C)cc2)o1 | i | i | 95 | i | i
CCc1cc(C(=O)c2ccc(OC)cc2)c(NC(=O)CC(C)(C)CC(=O)O)s1 | i | nt | 80.8 | i | nt
Cc1ccc(CCNC(=O)CC2Oc3ccc(C)cc3NC2=O)cc1 (stereo not drawn) | i | i | i | nt | i
C=CCn1c(SCC(=O)Nc2ccc(F)cc2)nc2ccccc2c1=O | i | i | i | i | i
CS(=O)(=O)N(CC(=O)N1CCCC1)c1ccc(Cl)cc1 | i | i | i | nt | i
CCOc1ccc(/C=N/Nc2ccccn2)cc1OC | i | nt | 86 | i | i
Cc1ccc(NC(=O)CSc2sc3c(O)cc(=O)[nH]c3c2C#N)c(F)c1 | i | i | i | i | i
Cc1c(-c2ccccc2)oc2c(C(=O)OCC(=O)Nc3ccc(C(N)=O)cc3)cccc2c1=O | i | i | i | i | i
COc1ccc(CCC(C)Nc2ccc(F)cc2)cc1 (stereo not drawn) | i | i | 97.8 | i | i
OCC[C@H]1C[C@@H](O)[C@H](O)[C@@]2(CCCCO2)O1 | i | i | nt | i | i
O=C(CN1CCN(c2ccc(O)cc2)CC1)NC(=O)NCc1ccco1 | i | i | 98 | i | i
C/C(=N\Nc1ccc([N+](=O)[O-])cc1)c1cccc(N)c1 | i | i | 99.0 | i | i
Cc1[nH]n(C(N)=S)c(=O)c1N=Nc1cccc([N+](=O)[O-])c1C | i | i | 97.9 | i | i
Nc1ccc(O)cc1 | nt | nt | i | nt | nt
Cc1ccc(S(=O)(=O)N(C)CC(=O)NCCCn2nc(C)cc2C)cc1 | i | nt | i | 62 | i
O=C(CSCc1cc(=O)n2ccsc2n1)Nc1ccccc1 | i | i | 99 | i | i
CCCC(=O)C1=C(N(C)c2ccccc2)CC(C)(C)CC1=O | i | i | i | i | i
c1ccc(CNc2ccc3c(c2)ncn3C2CCCCC2)nc1 | i | nt | 94.0 | i | i
CCc1cccc(Oc2nn[nH]n2)c1 | i | i | 98 | i | i
CCN(C(C)=O)c1nnc(CSc2nc3ccccc3s2)s1 | i | i | nt | i | i
CN(/C=C/c1c([N+](=O)[O-])c(=O)n(C)c(=O)n1C)c1ccccc1 | i | i | nt | 86 | i
O=C(Oc1ccc(N(Cc2cccs2)C2=NS(=O)(=O)c3ccccc32)cc1)c1ccco1 | i | i | nt | i | i
Cc1cc(SCC(=O)NC(=O)NCc2ccco2)nc2c(C)cccc12 | i | i | i | i | i
COCc1ccc(CN2CCC(n3nccc3NC(=O)C(OC)c3ccccc3)CC2)o1 (stereo not drawn) | i | i | i | i | 58.6
Cc1cccc(C)c1NC(=O)Cn1nnnc1N | i | i | i | 65.9 | i
SMILES | CAL PDZ FP-1 | DYRK1A inh | ALR inh | CAL PDZ FP-2 | Rtt109 HAT inh
Oc1ccc(Nc2nc(-c3ccc(O)cc3)cs2)cc1 | nt | i | 100 | i | i
O=C(NCc1n[nH]c(=S)n1-c1ccc(Br)cc1)c1ccc(S(=O)(=O)N2CCCC2)cc1 | i | i | 91 | i | i
CCCCCCc1c(C)nc(-n2[nH]c(C)c(CCO)c2=O)[nH]c1=O | nt | i | 85.6 | i | i
CN(C)S(=O)(=O)N1CCN(c2ccccc2)CC1 | i | nt | 79 | i | i
COc1ccc(C(=O)CC(c2ccccc2)C2CCCCC2=O)cc1 (stereo not drawn) | i | i | i | i | i
O=C(CSc1ncnc2ccccc12)NCc1ccco1 | nt | i | 99 | i | i
Cc1ccc(S(=O)(=O)NNC(=O)C(=O)NNS(=O)(=O)c2ccc(C)cc2)cc1 | i | i | i | i | i
Oc1ccc(C(=S)N2CCCCC2)cc1 | i | i | i | i | i
O=S(=O)(Nc1c(O)ccc2ccccc12)c1cccc2ccccc12 | i | i | 87 | nt | i
CCc1cc(/C(Cc2cscn2)=N\O)c(O)cc1O | i | i | i | i | i
CCOc1ccc(S(=O)(=O)N2CCN(C(=O)c3ccc(Cl)c(S(=O)(=O)N4CCOCC4)c3)CC2)cc1 | i | nt | nt | i | i
CCCC(=O)NCc1ccc2c(c1)cc(C)n2C | i | i | i | i | i
C/C(=N\O)c1ccccc1C(=O)O | i | i | i | i | i
O=C(O)CC/C(=N\Nc1ccc(S(=O)(=O)N2CCCC2)cc1[N+](=O)[O-])c1cccs1 | i | i | nt | i | i
CCCCn1c(N)c(N(CCOC)C(=O)c2cnc(C)cn2)c(=O)[nH]c1=O | i | i | i | 37.7 | i
Cn1c2c(c(=O)n3ncnc13)CCCC2 | i | nt | i | 48.0 | i
COc1ccc(NC(=O)CSc2nnc(C)n2Cc2ccccc2)cc1 | i | i | i | i | i
COc1ccc(S(=O)(=O)N(C)C(C)CCc2ccco2)cc1 (stereo not drawn) | i | i | i | i | i
CCCn1cnc2cc(NCc3cccc(OC)c3)ccc21 | i | i | 95 | i | i
COc1ccc(-n2c(Cc3cccn3C)nnc2SCC(=O)Nc2cccc(C)c2C)cc1 | i | i | 89.0 | i | i
O=S(=O)(NN1CCOCC1)c1ccc(Br)cc1 | i | i | i | i | 53
OCC1(Cc2ccc(Cl)cc2)CCN(Cc2ccc(F)c(F)c2)CC1 | i | i | i | 66 | i
O=c1[nH][nH]c2cc(=O)n(-c3ccc(Cl)cc3)nc12 | i | i | i | i | nt
C=CCn1c(SCC(=O)c2ccc(Cl)cc2)nnc1-c1ccc2c(c1)OCO2 | i | i | 92 | i | nt
Cc1ccc(C(=O)NCC(c2ccco2)N2CCc3ccccc32)cc1C (stereo not drawn) | i | i | i | i | i
SMILES | CAL PDZ FP-1 | DYRK1A inh | ALR inh | CAL PDZ FP-2 | Rtt109 HAT inh
CCn1c(SCC(=O)Nc2ccc(NC(C)=O)cc2)nnc1C1CC1 | i | i | i | i | i
Cc1c(NC(=O)COC(=O)COc2ccc(Nc3ccccc3)cc2)c(=O)n(-c2ccccc2)n1C | i | i | 99 | i | i
CCOC(=O)COc1cccc2c(=O)n(CC(=O)N3CCCc4ccccc43)ccc12 | i | i | 97 | i | i
CCCCC(=O)Nc1ccc(N2CCCC2)cc1 | i | i | i | i | i
O=C(Nc1cccnc1)c1ccc(C(=O)Nc2cccnc2)cc1 | i | i | nt | i | i
CCOC(=O)c1[nH]cnc1C(=O)Nc1cccc(Cl)c1 | i | i | i | i | i
CCOc1ccc(OCC)c(NC(=O)C2CCCN(S(=O)(=O)c3c(C)noc3C)C2)c1 (stereo not drawn) | i | i | i | 32.6 | i
COc1cccc(N2CCN(C(=O)C3CCN(S(=O)(=O)c4cccs4)CC3)CC2)c1 | i | i | i | i | i
O=C(CCNS(=O)(=O)c1ccccc1)OCC(=O)c1ccc(Cl)cc1 | i | i | i | i | i
O=C(Cc1ccc(Cl)cc1)NNC(=S)NC(=O)c1cccs1 | i | nt | 97.8 | i | i
Nc1nc(SCC(=O)c2ccc(Cl)cc2)c2ncn(C3OC(CO)C(O)C3O)c2n1 (stereo not drawn) | i | i | nt | 53 | i
